How the values were obtained:
B2 bradykinin receptor [1] = target: T1, B2 bradykinin receptor (Homo sapiens, UniProt P30411); assay: Inhibition specific binding of [3H]BK (1.0 nM) to human Bradykinin receptor B2 which was expressed in CHO (Chinese hamster ovary) cells by 50%.; type: cell-based
T1 sequence (P30411 whole entry): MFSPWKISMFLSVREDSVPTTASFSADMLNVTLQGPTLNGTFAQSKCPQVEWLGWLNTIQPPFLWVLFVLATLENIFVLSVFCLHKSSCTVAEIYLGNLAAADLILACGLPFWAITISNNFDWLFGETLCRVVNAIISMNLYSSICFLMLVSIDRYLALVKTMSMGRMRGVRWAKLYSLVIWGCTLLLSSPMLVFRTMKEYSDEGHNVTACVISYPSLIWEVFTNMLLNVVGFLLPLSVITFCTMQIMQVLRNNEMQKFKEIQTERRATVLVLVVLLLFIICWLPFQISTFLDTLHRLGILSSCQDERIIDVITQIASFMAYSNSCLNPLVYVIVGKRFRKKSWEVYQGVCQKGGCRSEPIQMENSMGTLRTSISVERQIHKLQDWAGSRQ
How it was run: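 CHO (dhfr−) cells stably expressing human B2 receptor, seeded at 3.0 × 10^4 cells/well and cultured 1 day. Whole cells incubated with 1.0 nM [3H]BK plus compound for 2 h at 4 °C in HEPES/N-methyl-D-glucamine buffer pH 7.2 with bacitracin, enalaprilat and BSA. Washed, solubilized in SDS/NaOH and counted. Nonspecific binding with 1 μM BK; DMSO below 3%; three experiments.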

B2 bradykinin receptor [2] = target: T2, B2 bradykinin receptor (Cavia porcellus, UniProt O70526); assay: Concentration required to inhibit specific binding of [ 3H]BK (0.06 nM) to Bradykinin receptor B2 in guinea pig ileum membrane preparations by 50%.; type: cell membranes
T2 sequence (O70526 whole entry): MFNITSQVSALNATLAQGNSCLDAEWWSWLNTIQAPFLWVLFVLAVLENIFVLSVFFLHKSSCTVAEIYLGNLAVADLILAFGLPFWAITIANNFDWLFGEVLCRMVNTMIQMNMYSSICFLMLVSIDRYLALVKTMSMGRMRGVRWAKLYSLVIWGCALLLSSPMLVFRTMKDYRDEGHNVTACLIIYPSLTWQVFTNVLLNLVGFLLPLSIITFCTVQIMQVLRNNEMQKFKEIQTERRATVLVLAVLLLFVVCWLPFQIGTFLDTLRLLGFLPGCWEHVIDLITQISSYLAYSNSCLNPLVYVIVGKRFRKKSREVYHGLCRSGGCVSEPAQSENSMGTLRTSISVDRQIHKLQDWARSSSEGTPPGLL
How it was run: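 Ileal membranes from male Hartley guinea pigs (0.2 mg protein/mL) in TES buffer pH 6.8 with phenanthroline, bacitracin, DTT, captopril and BSA. Incubated with 0.06 nM [3H]BK plus compound for 60 min at room temperature, then filtered through GF/B and counted by scintillation.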

Cavia porcellus [3] = assay: Inhibition of Bradykinin induced Bronchoconstriction in anaesthetized guinea pig at 0.32mg/kg, po; type: functional
How it was run: (§1)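 Male Hartley guinea pigs (470–750 g), fasted overnight, anesthetized with ip pentobarbital (30 mg/kg) and ventilated at 10 mL/kg, 60 breaths/min. Given alcuronium (0.5 mg/kg iv) and propranolol (10 mg/kg sc). BK 5 μg/kg iv, with bronchoconstriction read as peak pulmonary insufflation pressure (modified Konzett–Rössler).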

Cavia porcellus [4] = assay: In vivo inhibition of Bradykinin induced Bronchoconstriction in anaesthetized guinea pig following 1 mg/kg p.o.; type: functional; conditions: route oral; how it was run: as §1
B2 bradykinin receptor [5] = target: T1, B2 bradykinin receptor; assay: Concentration required to inhibit specific binding of [3H]BK (1.2 nM) to A-431 cells (human epidermoid carcinoma) which express Bradykinin receptor B2 by 50%.; type: cell-based

Row | IC50 (B2 bradykinin receptor [1]) | IC50 (B2 bradykinin receptor [2]) | IC50 (B2 bradykinin receptor [5]) | SMILES | inhibition in vivo at 0.32 mg/kg (Cavia porcellus [3]) | inhibition in vivo at 1 mg/kg (Cavia porcellus [4])
1 | 670 nM | 94 nM | – | CNC(=O)c1ccc(/C=C/C(=O)NCC(=O)N(C)c2ccc(C)c(COc3cccc4c3nc(NC)n4C)c2C)cc1 | – | –
2 | 48 nM | 8.9 nM | – | CCn1c(C)nc2c(OCc3c(Cl)ccc(N(C)C(=O)CNC(=O)/C=C/c4ccc(C(=O)NC)cc4)c3Cl)cccc21 | – | –
3 | 4.8 nM | 0.97 nM | – | CNC(=O)c1ccc(/C=C/C(=O)NCC(=O)N(C)c2ccc(C)c(COc3cccc4ccc(C)nc34)c2C)cc1 | 79% | 90.5%
4 | 130 nM | 4.1 nM | – | Cc1cnc2cccc(OCc3c(C)ccc(N(C)C(=O)CNC(=O)/C=C/c4ccc(C(=O)N(C)C)cc4)c3C)c2n1 | – | –
5 | 0.51 nM | 0.76 nM | – | Cc1ccc2cccc(OCc3c(Cl)ccc(N(C)C(=O)CNC(=O)/C=C/c4ccc(/C=C/c5ccncc5)nc4)c3Cl)c2n1 | 43.6% | 87.3%
6 | 79 nM | 9.5 nM | – | CNC(=O)c1ccc(/C=C/C(=O)NCC(=O)N(C)c2ccc(C)c(COc3cccc4c3nc(SC)n4C)c2C)cc1 | – | –
7 | 590 nM | 18 nM | – | CNC(=O)c1ccc(/C=C/C(=O)NCC(=O)N(C)c2ccc(C)c(COc3cccc4ncc(C)nc34)c2C)cn1 | – | –
8 | 730 nM | 90 nM | – | CCOc1nc2c(OCc3c(C)ccc(N(C)C(=O)CNC(=O)/C=C/c4ccc(C(=O)NC)cc4)c3C)cccc2n1C | – | –
9 | 3.9 nM | 1.3 nM | – | Cc1ccc2cccc(OCc3c(Cl)ccc(N(C)C(=O)CNC(=O)/C=C/c4ccc(C(=O)N(C)C)cc4)c3Cl)c2n1 | 50.8% | 89.7%
10 | 4.2 nM | 0.65 nM | – | COc1nc2c(OCc3c(Cl)ccc(N(C)C(=O)CNC(=O)/C=C/c4ccc(NC(C)=O)nc4)c3Cl)cccc2n1C | – | 55.4%
11 | 46 nM | 2.4 nM | – | Cc1cnc2cccc(OCc3c(C)ccc(N(C)C(=O)CNC(=O)/C=C/c4ccc(N5CCCC5=O)cc4)c3C)c2n1 | – | –
12 | 58 nM | 2.2 nM | – | CNC(=O)c1ccc(/C=C/C(=O)NCC(=O)N(C)c2ccc(C)c(COc3cccc4ccc(C)nc34)c2C)cn1 | – | –
13 | 270 nM | 23 nM | – | CNC(=O)c1ccc(/C=C/C(=O)NCC(=O)N(C)c2ccc(Cl)c(COc3cccc4c(C)c(C)oc34)c2Cl)cc1 | – | –
14 | 1.9 nM | 0.5 nM | – | CC(=O)Nc1ccc(/C=C/C(=O)NCC(=O)N(C)c2ccc(Cl)c(COc3cccc4ccc(C)nc34)c2Cl)cc1 | 33.2% | 80%
15 | 130 nM | 48 nM | – | CC(=O)Nc1ccc(/C=C/C(=O)NCC(=O)N(C)c2ccc(C)c(COc3cccc4ncc(C)nc34)c2C)cn1 | – | –
16 | 11 nM | 6.3 nM | – | Cc1ccc2cccc(OCc3c(Cl)ccc(N(C)C(=O)CNC(=O)/C=C/c4ccc(C(=O)Nc5ccccc5)cc4)c3Cl)c2n1 | – | –
17 | 30 nM | 11 nM | – | Cc1ccc2cccc(OCc3c(Cl)ccc(N(C)C(=O)CNC(=O)/C=C/c4ccc(C(=O)Nc5ccccn5)cc4)c3Cl)c2n1 | – | –
18 | 7.5 nM | 0.62 nM | – | Cc1ccc2cccc(OCc3c(Cl)ccc(N(C)C(=O)CNC(=O)/C=C/c4ccc(C(=O)Nc5cccnc5)cc4)c3Cl)c2n1 | – | 46.8%
19 | – | 1.1 nM | 14 nM | Cc1ccc2cccc(OCc3c(Cl)ccc(N(C)C(=O)CNC(=O)/C=C/c4cccc(C(=O)N(C)C)c4)c3Cl)c2n1 | – | –
20 | 5.2 nM | 0.13 nM | – | Cc1ccc2cccc(OCc3c(Cl)ccc(N(C)C(=O)CNC(=O)/C=C/c4ccc(N5CCCC5=O)nc4)c3Cl)c2n1 | 68.6% | 89.9%
21 | 8400 nM | 1100 nM | – | CCOC(=O)Cc1nc2c(OCc3c(C)ccc(N(C)C(=O)CNC(=O)/C=C/c4ccc(C(=O)NC)cc4)c3C)cccc2n1C | – | –
22 | 26 nM | 1.1 nM | – | Cc1cnc2cccc(OCc3c(Cl)ccc(N(C)C(=O)CNC(=O)/C=C/c4ccc(N5CCCC5=O)cc4)c3Cl)c2n1 | – | –

Row | IC50 (B2 bradykinin receptor [1]) | IC50 (B2 bradykinin receptor [2]) | IC50 (B2 bradykinin receptor [5]) | SMILES | inhibition in vivo at 0.32 mg/kg (Cavia porcellus [3]) | inhibition in vivo at 1 mg/kg (Cavia porcellus [4])
23 | 17 nM | 3.5 nM | – | CNC(=O)c1ccc(/C=C/C(=O)NCC(=O)N(C)c2ccc(C)c(COc3cccc4ncc(C)nc34)c2C)cc1 | – | –
24 | 9 nM | – | – | CNC(=O)c1ccc(/C=C/C(=O)NCC(=O)N(C)c2ccc(Cl)c(COc3cccn4c(Br)c(C)nc34)c2Cl)cc1 | – | –
25 | 8.5 nM | 0.94 nM | – | COc1nc2c(OCc3c(C)ccc(N(C)C(=O)CNC(=O)/C=C/c4ccc(NC(C)=O)nc4)c3C)cccc2n1C | 75.2% | 98.4%
26 | 8.5 nM | 0.82 nM | – | CC(=O)Nc1ccc(/C=C/C(=O)NCC(=O)N(C)c2ccc(C)c(COc3cccc4ccc(C)nc34)c2C)cn1 | 55.5% | 98.2%
27 | 2.5 nM | 15 nM | – | Cc1ccc2cccc(OCc3c(Cl)ccc(N(C)C(=O)CNC(=O)/C=C/c4ccc(C(=O)Nc5ccncc5)nc4)c3Cl)c2n1 | – | 60%
28 | 2.2 nM | – | – | Cc1nc2c(OCc3c(Cl)ccc(N(C)C(=O)CNC(=O)/C=C/c4ccc(C(=O)N(C)C)cc4)c3Cl)cccn2c1Br | – | –
29 | 14 nM | 0.94 nM | – | COc1nc2c(OCc3c(Cl)ccc(N(C)C(=O)CNC(=O)/C=C/c4ccc(C(=O)N(C)C)cc4)c3Cl)cccc2n1C | – | 87.7%
30 | 4.6 nM | 0.68 nM | – | CNC(=O)c1ccc(/C=C/C(=O)NCC(=O)N(C)c2ccc(Cl)c(COc3cccc4ccc(C)nc34)c2Cl)cn1 | 68.4% | 93.9%
31 | 160 nM | 38 nM | – | CNC(=O)c1ccc(/C=C/C(=O)NCC(=O)N(C)c2ccc(C)c(COc3cccc4c3nc(N(C)C)n4C)c2C)cc1 | – | –
32 | 1.4 nM | 0.46 nM | – | CC(=O)Nc1ccc(/C=C/C(=O)NCC(=O)N(C)c2ccc(Cl)c(COc3cccc4ccc(C)nc34)c2Cl)cn1 [FR-173657] | 73.2% | 94.4%
33 | 470 nM | 0.79 nM | – | Cc1ccc2cccc(OCc3c(Cl)ccc(N(C)C(=O)CNC(=O)/C=C/c4cccnc4)c3Cl)c2n1 | 63.7% | 97.2%
34 | 1.8 nM | 1.1 nM | – | Cc1ccc2cccc(OCc3c(Cl)ccc(N(C)C(=O)CNC(=O)/C=C/c4ccc(C(=O)Nc5ccncc5)cc4)c3Cl)c2n1 | – | 29.5%
35 | 3.2 nM | 0.55 nM | – | Cc1ccc2cccc(OCc3c(Cl)ccc(N(C)C(=O)CNC(=O)/C=C/c4ccc(N5CCCC5=O)cc4)c3Cl)c2n1 | 44.7% | 85.3%
36 | > 1000 nM | 510 nM | – | CNC(=O)c1ccc(/C=C/C(=O)NCC(=O)N(C)c2ccc(Cl)c(COc3cccc4c3nc(-c3ccccc3)n4C)c2Cl)cc1 | – | –
37 | 2.8 nM | 3.3 nM | – | Cc1ccc2cccc(OCc3c(Cl)ccc(N(C)C(=O)CNC(=O)/C=C/c4ccc(NC(=O)c5ccncc5)nc4)c3Cl)c2n1 | – | 68.8%
38 | 94 nM | 200 nM | – | CNC(=O)c1ccc(/C=C/C(=O)NCC(=O)N(C)c2ccc(C)c(COc3cccc4c3nc(C(C)=O)n4C)c2C)cc1 | – | –
39 | 44 nM | 1.9 nM | – | Cc1cnc2cccc(OCc3c(Cl)ccc(N(C)C(=O)CNC(=O)/C=C/c4ccc(C(=O)N(C)C)cc4)c3Cl)c2n1 | – | –
40 | 9.3 nM | 0.47 nM | – | Cc1ccc2cccc(OCc3c(C)ccc(N(C)C(=O)CNC(=O)/C=C/c4ccc(N5CCCC5=O)cc4)c3C)c2n1 | 75.7% | 94.9%
41 | 39 nM | 1.4 nM | – | Cc1ccc2cccc(OCc3c(C)ccc(N(C)C(=O)CNC(=O)/C=C/c4ccc(N5CCCC5=O)nc4)c3C)c2n1 | – | –
42 | 340 nM | 0.69 nM | – | Cc1ccc2cccc(OCc3c(Cl)ccc(N(C)C(=O)CNC(=O)/C=C/c4ccccc4)c3Cl)c2n1 | – | 25.2%
43 | 9100 nM | 1000 nM | – | CNC(=O)c1ccc(/C=C/C(=O)NCC(=O)N(C)c2ccc(C)c(COc3cccc4c3nc(COC)n4C)c2C)cc1 | – | –
